Experimental data reported in ChEMBL document CHEMBL3244357, “Biologically oriented organic sulfur chemistry. 15. Organic disulfides and related substances. 41. Inhibition of the fungal pathogen Histoplasma capsulatum by some organic disulfides” (J Med Chem, 1977).
Values after ≈ are worked out from the molar mass of the structure shown. Active and inactive are the calls of the source. The rule behind the calls is not given here.

Columns and labels:
Histoplasma capsulatum [1] = experiment: Antifungal activity against Histoplasma capsulatum 26 by agar dilution assay; format: functional
Procedure, shortened: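 In vitro MIC against H. capsulatum strain 26 by standard agar dilution. Amphotericin B was run as the standard in each test.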

Mus musculus [2] = experiment: Toxicity in ip dosed mouse; format: organism-based; conditions: in vivo
Histoplasma capsulatum [3] = experiment: Antifungal activity against Histoplasma capsulatum infected in x-irradiated mouse assessed as prolongation of lifetime at 13 mg/kg, sc bid administered on day 0, 1 and 2 post infection; format: functional; conditions: route subcutaneous
Procedure, shortened: (§1)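 Mice infected with H. capsulatum were dosed sc at 0 and 4 h postinfection on days 0, 1 and 2, six doses in total. Read-out was % extension of lifetime beyond untreated controls. Amphotericin B, dosed the same way, served as positive control.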

Histoplasma capsulatum [4] = experiment: Antifungal activity against Histoplasma capsulatum infected in x-irradiated mouse assessed as prolongation of lifetime at 25 mg/kg, sc bid administered on day 0, 1 and 2 post infection; format: functional; conditions: route subcutaneous; procedure, shortened: as §1
Histoplasma capsulatum [5] = experiment: Antifungal activity against Histoplasma capsulatum infected in x-irradiated mouse assessed as prolongation of lifetime at 50 mg/kg, sc bid administered on day 0, 1 and 2 post infection; format: functional; conditions: route subcutaneous; procedure, shortened: as §1
Candida albicans [6] = experiment: Antifungal activity against Candida albicans by disk-plate assay; format: functional, organism-based
Candida albicans [7] = experiment: Antifungal activity against Candida albicans infected in mouse; format: functional, organism-based
Histoplasma capsulatum [8] = experiment: Antifungal activity against Histoplasma capsulatum infected in x-irradiated mouse assessed as prolongation of lifetime at 6 mg/kg, sc bid administered on day 0, 1 and 2 post infection; format: functional; conditions: route subcutaneous; procedure, shortened: as §1
Mus musculus [9] = experiment: Toxicity in mouse at 50 mg/kg, sc bid; format: organism-based; design: dose 50 mg/kg, route subcutaneous; conditions: in vivo
Histoplasma capsulatum [10] = experiment: Antifungal activity against Histoplasma capsulatum infected in x-irradiated mouse assessed as prolongation of lifetime at 20 mg/kg, sc bid administered on day 0, 1 and 2 post infection; format: functional; conditions: route subcutaneous; procedure, shortened: as §1
Histoplasma capsulatum [11] = experiment: Antifungal activity against Histoplasma capsulatum infected in x-irradiated mouse assessed as prolongation of lifetime at 10 mg/kg, sc bid administered on day 0, 1 and 2 post infection; format: functional; conditions: route subcutaneous; procedure, shortened: as §1
Histoplasma capsulatum [12] = experiment: Antifungal activity against Histoplasma capsulatum infected in x-irradiated mouse assessed as prolongation of lifetime at 40 mg/kg, sc bid administered on day 0, 1 and 2 post infection; format: functional; conditions: route subcutaneous; procedure, shortened: as §1

SMILES | MIC (Histoplasma capsulatum [1]) [µg/mL] | Activity (Mus musculus [2]) [g/kg] | Activity (Histoplasma capsulatum [3]) [%] | Activity (Histoplasma capsulatum [4]) [%] | Activity (Histoplasma capsulatum [5]) [%] | other results
O=C(O)c1ccccc1SSC(=S)N1CCOCC1 | > 10 | 0.1 | -2 | -5 | -7 | –
Cc1ccc(SSCCN)cc1.Cl | > 20 | – | 4 | 0 | 9 | –
CCCCCCCCCCN1CCSSC1=S | > 10 | 0.1 | – | – | – | –
CN(C)C(=S)SSc1ccc(Cl)cc1 | 5 (≈ 19 µM) | 1 | -14 | 13 | 11 | Activity (Candida albicans [6]): Active; Activity (Candida albicans [7]): inactive
S=C(SSC(=S)N1CCOCC1)N1CCOCC1 | 40 (≈ 123 µM) | – | 5 | 5 | – | Activity (Histoplasma capsulatum [8]): 5%; Activity (Mus musculus [9]): Toxic
Cc1ccc(SSC(=S)N2CCOCC2)cc1 | 40 (≈ 140 µM) | – | 5 | 0 | 9 | –
CN(C)C(=S)SSc1ccccc1C(=O)O | < 1 | 0.1 | – | – | – | –
CC(C)(C)SSC(=S)N1CCOCC1 | > 40 | – | – | – | – | Activity (Histoplasma capsulatum [10]): 5%; Activity (Histoplasma capsulatum [11]): -4%; Activity (Histoplasma capsulatum [12]): 11%
COc1ccc(C(=S)SSc2ccc(C)cc2)cc1 | 20 (≈ 65.3 µM) | – | 2 | 7 | -2 | –
Cc1ccc(SSCCCCS(=O)[O-])cc1.[Na+] | 20 | – | 15 | -6 | -21 | –
S=C(SSc1ccccc1)N1CCOCC1 | 40 (≈ 147 µM) | – | 11 | 9 | – | Activity (Histoplasma capsulatum [8]): 5%; Activity (Mus musculus [9]): Toxic
COc1ccc(CSSCCCCS(=O)[O-])cc1.[Na+] | 20 | – | -2 | -19 | 9 | –
C[C@@H]1[C@H](O)[C@@H](C)/C=C/C=C/C=C/C=C/C=C/C=C/C=C/[C@H](O[C@@H]2O[C@H](C)[C@@H](O)[C@H](N)[C@@H]2O)C[C@@H]2O[C@](O)(C[C@@H](O)C[C@@H](O)[C@H](O)CC[C@@H](O)C[C@@H](O)CC(=O)O[C@H]1C)C[C@H](O)[C@H]2C(=O)O [AMPHOTERICIN B] | 0.0625 (≈ 0.0676 µM) | – | – | 58 | 70 | –
S=C1SSCCN1CCCCC1CCCCC1 | 10 (≈ 34.5 µM) | 0.1 | – | – | – | –
CCSSC(=S)N1CCOCC1 | 10 (≈ 44.8 µM) | – | 5 | 5 | – | Activity (Histoplasma capsulatum [8]): 5%; Activity (Mus musculus [9]): Toxic
Cc1ccc(SSCC(=O)O)cc1 | 20 (≈ 93.3 µM) | – | 17 | -6 | 0 | –
